In ChEMBL document CHEMBL2331489, “Novel cinnoline-based inhibitors of LRRK2 kinase activity” (Bioorg Med Chem Lett, 2013):
Calls of active or inactive are those of the source. The rule behind the calls is not given here.

Tests used:
[1] = molecular target: Receptor-type tyrosine-protein kinase FLT3 (Homo sapiens) (UniProt P36888); test: Inhibition of FLT3 (unknown origin) at 10 uM relative to control
[2] = molecular target: T1, Leucine-rich repeat serine/threonine-protein kinase 2 (Homo sapiens, UniProt Q5S007, G2019S); test: Inhibition of GST-tagged LRRK2 G2019S mutant (970 to 2527 amino acid residues) (unknown origin) assessed as inhibition of biotinylated-LRRKtide phosphorylation by HTRF assay in presence of ATP
T1 sequence (Q5S007 whole entry G2019S, the tested form may be a part): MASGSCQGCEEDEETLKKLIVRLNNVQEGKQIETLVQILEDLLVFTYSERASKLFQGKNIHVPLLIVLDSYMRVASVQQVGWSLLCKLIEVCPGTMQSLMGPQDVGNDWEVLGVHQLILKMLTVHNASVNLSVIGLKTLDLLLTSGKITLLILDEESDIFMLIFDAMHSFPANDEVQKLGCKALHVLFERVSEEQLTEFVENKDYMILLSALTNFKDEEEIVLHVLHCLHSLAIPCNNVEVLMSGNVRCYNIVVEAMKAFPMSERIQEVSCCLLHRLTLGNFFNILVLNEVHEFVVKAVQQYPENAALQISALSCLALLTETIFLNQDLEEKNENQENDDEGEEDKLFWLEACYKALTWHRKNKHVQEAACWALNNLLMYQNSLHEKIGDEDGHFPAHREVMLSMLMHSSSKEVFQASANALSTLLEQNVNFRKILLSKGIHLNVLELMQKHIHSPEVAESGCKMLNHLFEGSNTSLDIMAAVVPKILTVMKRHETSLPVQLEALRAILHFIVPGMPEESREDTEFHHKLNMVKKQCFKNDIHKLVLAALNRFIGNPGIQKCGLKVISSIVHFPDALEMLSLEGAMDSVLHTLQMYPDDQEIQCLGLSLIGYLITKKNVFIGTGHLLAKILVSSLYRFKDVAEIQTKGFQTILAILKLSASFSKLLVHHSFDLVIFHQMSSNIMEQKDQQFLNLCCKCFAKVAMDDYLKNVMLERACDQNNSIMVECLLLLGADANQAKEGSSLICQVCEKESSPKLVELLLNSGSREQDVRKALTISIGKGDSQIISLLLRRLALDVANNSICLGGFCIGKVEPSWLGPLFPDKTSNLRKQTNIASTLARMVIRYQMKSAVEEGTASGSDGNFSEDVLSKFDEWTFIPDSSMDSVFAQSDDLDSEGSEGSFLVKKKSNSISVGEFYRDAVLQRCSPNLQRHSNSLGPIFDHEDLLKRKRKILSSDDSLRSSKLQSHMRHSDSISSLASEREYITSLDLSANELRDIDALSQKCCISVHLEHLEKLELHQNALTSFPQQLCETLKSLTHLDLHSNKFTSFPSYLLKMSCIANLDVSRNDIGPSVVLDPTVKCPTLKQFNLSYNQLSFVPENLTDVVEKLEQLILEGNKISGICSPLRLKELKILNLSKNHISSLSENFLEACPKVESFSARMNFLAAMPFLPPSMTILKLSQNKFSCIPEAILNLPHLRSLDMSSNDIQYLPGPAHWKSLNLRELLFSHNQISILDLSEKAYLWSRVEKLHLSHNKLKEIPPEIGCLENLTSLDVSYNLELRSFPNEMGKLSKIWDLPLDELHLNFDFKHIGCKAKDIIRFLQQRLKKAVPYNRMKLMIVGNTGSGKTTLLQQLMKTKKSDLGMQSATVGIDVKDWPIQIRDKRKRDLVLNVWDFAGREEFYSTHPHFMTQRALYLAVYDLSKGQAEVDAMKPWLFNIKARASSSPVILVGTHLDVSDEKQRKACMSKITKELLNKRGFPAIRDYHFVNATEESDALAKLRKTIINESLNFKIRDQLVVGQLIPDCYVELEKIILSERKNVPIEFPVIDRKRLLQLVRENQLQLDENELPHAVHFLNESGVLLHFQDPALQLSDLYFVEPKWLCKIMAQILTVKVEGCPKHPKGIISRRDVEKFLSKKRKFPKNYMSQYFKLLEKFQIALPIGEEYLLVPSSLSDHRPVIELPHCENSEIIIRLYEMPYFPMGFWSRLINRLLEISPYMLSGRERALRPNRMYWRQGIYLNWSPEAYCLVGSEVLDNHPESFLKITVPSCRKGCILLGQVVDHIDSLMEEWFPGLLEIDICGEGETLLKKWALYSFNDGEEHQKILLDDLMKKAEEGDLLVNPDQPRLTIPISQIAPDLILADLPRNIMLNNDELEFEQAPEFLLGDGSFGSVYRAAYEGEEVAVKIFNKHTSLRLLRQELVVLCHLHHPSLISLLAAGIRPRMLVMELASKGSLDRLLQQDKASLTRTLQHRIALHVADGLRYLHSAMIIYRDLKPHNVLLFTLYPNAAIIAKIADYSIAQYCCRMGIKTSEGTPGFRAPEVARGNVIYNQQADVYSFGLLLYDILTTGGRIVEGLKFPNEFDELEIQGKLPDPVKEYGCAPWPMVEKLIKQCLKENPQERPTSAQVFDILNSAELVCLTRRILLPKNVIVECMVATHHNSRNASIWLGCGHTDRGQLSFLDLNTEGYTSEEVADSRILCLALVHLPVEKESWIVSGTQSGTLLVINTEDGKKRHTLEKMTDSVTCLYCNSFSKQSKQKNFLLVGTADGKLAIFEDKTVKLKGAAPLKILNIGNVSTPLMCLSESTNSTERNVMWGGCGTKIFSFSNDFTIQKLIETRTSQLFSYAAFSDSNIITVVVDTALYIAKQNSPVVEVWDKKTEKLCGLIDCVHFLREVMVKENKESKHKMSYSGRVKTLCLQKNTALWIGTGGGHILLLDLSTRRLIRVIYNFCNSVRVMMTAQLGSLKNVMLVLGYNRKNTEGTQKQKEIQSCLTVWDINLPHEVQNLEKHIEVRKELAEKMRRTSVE

[3] = molecular target: ATP-dependent translocase ABCB1 (Homo sapiens, UniProt P08183); test: Inhibition of MDR1 (unknown origin) transfected in MDCK cells; format: cell-based
[4] = molecular target: Leucine-rich repeat serine/threonine-protein kinase 2 (Homo sapiens, UniProt Q5S007); test: Inhibition of wild type GST-tagged LRRK2 (970 to 2527 amino acid residues) (unknown origin) assessed as inhibition of biotinylated-LRRKtide phosphorylation by HTRF assay in presence of ATP
Chain of Leucine-rich repeat serine/threonine-protein kinase 2 (Homo sapiens, UniProt Q5S007) (Q5S007 whole entry, the tested form may be a part): as the sequence (Q5S007 whole entry G2019S, the tested form may be a part) above, with S2019G counted along it

[5] = molecular target: Macrophage colony-stimulating factor 1 receptor (Homo sapiens, UniProt P07333); test: Inhibition of CSF1R (unknown origin) by TR-FRET assay in presence of ATP
Chain of Macrophage colony-stimulating factor 1 receptor (P07333 whole entry): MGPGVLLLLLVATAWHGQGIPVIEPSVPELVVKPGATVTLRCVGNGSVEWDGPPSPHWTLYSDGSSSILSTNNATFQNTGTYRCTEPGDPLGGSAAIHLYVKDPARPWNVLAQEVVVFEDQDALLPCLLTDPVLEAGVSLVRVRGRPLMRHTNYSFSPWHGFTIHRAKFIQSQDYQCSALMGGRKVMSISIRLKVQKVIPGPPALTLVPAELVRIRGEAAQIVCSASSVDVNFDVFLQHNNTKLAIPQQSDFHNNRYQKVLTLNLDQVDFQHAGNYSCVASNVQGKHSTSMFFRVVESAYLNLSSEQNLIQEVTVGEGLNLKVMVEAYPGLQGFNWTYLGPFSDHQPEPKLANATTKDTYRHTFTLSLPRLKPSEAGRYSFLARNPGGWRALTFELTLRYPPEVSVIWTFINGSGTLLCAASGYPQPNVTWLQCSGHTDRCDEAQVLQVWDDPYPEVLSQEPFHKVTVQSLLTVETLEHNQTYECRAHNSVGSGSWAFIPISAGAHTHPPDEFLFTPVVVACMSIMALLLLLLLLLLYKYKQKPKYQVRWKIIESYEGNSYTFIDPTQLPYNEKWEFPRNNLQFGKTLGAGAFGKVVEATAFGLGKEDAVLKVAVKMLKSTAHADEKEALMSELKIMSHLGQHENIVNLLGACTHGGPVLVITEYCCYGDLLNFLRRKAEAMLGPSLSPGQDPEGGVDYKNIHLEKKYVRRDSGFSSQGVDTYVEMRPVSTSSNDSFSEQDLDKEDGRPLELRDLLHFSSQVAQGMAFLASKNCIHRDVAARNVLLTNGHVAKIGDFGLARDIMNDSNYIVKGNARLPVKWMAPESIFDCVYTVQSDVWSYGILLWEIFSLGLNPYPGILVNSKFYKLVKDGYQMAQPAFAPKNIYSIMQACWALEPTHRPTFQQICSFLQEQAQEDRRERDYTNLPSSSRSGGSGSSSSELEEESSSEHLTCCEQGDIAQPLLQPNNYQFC

[6] = Ratio of drug level in brain to plasma in Mdr1(a/b) knock out and P-gp competent FVB mouse at 1 mg/kg, iv at 5 mins; format: ADME, organism-based; design: dose 1 mg/kg, route intravenous; conditions: read-out: BPR
Outline: (§1)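 FVB mice, both Mdr1a/b (-/-) and P-gp-competent wild-type, were given a single 1 mg/kg IV dose. Brain and plasma concentrations were measured 5 min after dosing. Brain uptake was expressed as the brain-to-plasma concentration ratio (Kp). In vivo P-gp efflux was assessed by comparing the knockout and wild-type strains.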

[7] = test system: Mus musculus; test: Inhibition of P-gp in Mdr1(a/b) knock out and P-gp competent FVB mouse at 1 mg/kg, iv; format: functional, organism-based; design: dose 1 mg/kg; outline: as §1
[8] = test system: Brain; test: Drug uptake in Mdr1(a/b) knock out and P-gp competent FVB mouse brain at 1 mg/kg, iv at 5 mins; format: ADME, organism-based; design: dose 1 mg/kg, route intravenous; conditions: in vivo; outline: as §1
[9] = molecular target: Platelet-derived growth factor receptor alpha (Homo sapiens, UniProt P16234); test: Inhibition of PDGFRalpha (unknown origin) by TR-FRET assay in presence of ATP
[10] = molecular target: T1, Leucine-rich repeat serine/threonine-protein kinase 2; test: Inhibition of LRRK2 G2019S mutant (unknown origin) transfected in HEK293 cells assessed as inhibition of S935 phosphorylation; format: cell-based

Chain of Receptor-type tyrosine-protein kinase FLT3 (Homo sapiens) (P36888 whole entry, the tested form may be a part): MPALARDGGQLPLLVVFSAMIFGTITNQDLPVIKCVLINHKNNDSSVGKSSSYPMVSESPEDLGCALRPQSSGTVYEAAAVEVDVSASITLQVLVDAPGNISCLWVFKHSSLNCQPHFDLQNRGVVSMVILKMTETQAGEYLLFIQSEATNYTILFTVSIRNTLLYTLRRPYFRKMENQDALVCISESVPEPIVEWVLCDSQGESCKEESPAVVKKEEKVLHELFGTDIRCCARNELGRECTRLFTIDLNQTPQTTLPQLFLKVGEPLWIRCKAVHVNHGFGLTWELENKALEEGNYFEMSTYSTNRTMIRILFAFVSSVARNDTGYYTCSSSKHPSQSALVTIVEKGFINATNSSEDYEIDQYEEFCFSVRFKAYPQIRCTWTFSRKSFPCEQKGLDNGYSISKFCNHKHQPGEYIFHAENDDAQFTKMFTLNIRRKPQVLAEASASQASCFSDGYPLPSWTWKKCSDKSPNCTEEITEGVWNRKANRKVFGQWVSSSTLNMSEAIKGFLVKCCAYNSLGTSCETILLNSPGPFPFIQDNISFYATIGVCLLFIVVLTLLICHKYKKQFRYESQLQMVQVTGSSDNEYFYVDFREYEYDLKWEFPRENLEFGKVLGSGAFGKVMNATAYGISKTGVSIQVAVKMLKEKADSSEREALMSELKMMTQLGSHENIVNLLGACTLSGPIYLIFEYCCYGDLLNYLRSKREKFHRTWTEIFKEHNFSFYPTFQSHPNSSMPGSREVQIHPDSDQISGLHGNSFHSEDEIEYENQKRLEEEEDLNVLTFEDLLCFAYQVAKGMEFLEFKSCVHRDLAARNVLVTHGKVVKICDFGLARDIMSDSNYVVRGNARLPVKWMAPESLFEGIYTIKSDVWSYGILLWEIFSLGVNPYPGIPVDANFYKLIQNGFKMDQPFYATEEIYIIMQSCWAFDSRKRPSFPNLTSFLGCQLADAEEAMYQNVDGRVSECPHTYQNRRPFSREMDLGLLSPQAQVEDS

SMILES | inhibition [1] [%] | IC50 [2] [nM] | inhibition (INH) [3] | IC50 [4] [nM] | IC50 [5] [nM] | Kp at 5 min [6] | inhibition [7] | Drug uptake [8] | IC50 [9] [nM] | EC50 [10] [nM]
CC(C)Nc1c(C(N)=O)nnc2cc(N3CCOCC3)ccc12 | 99 | 12 | Active | 9 | 54 | 11.4 | Active | Active | 22 | –
CS(=O)(=O)c1ccc(-c2ccc3c(NC4CCC4)c(C(N)=O)nnc3c2)cc1 | 72 | 19 | Active | – | < 40 | 0.76 | Active | Active | 127 | –
CC(C)Nc1c(C(N)=O)nnc2ccc(-c3cn[nH]c3)cc12 | 101 | 5 | – | 1 | – | – | – | – | – | 109
CC(C)Nc1c(C(N)=O)nnc2cc(-c3ccncc3)ccc12 | 96 | – | – | – | – | – | – | – | – | –
C[C@@H](Nc1c(C(N)=O)nnc2cc(-c3ccc(S(C)(=O)=O)cc3)ccc12)C1CC1 | 80 | 7 | – | 1 | 17 | – | – | – | 22 | 70
CC(C)Nc1c(C(N)=O)nnc2ccc(-c3ccncc3)cc12 | 102 | 66 | – | – | – | – | – | – | – | –
CC(C)Nc1c(C(N)=O)cnc2cc(-c3ccc(S(C)(=O)=O)cc3)ccc12 | 75 | – | – | 35 | – | – | – | – | – | –
